# Assay outcomes deposited in PubChem by several laboratories.
# PTK2B oligo ant: Pyk2 (human) oligomerization antagonism; 99,000 compounds, 0.83% hits; Q293 cells, Pyk2 FERM NanoBiT luminescence; stronger effect = lower value; z-score (the deposit names both 25 µM and 10 µM); AID 1347419;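 active = Z-score of -3 or lower, scaled per plate to the spread of control and sample wells; inactive = z-score above -3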;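 also: negative z-score means lost luminescence so less FERM oligomerization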
# Rev-RRE block: inhibitors of HIV-1 Rev-RRE RNA interaction. P05866. Rev peptide-RRE RNA binding, FRET. inhibition, % at 8 µM. 97,000 compounds, 0.79% hits;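 active = inhibition above the screen-wide mean plus 3 SD, cut at about 35% in these data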;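 also: 0% = median DMSO wells and 100% = median Neomycin B control wells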
#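 Material: labelled RRE RNA duplex and labelled Rev peptide / Buffer or medium: HEPES pH 7.5 salt buffer with EDTA / Compound dosing: single point, 8 µM final nominal compound concentration / Benchmarks: DMSO low control, neomycin B high control / Timing: 5 min preincubation and 15 min binding, 25 °C / Technique: FRET fluorescence readout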
# FAK blocker: inhibitors of human focal adhesion kinase; inhibition, %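 (tested at 7 µM)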; 97,000 compounds, 0.84% hits; biochemical FAK kinase activity assay; Q05397; in the data active = inhibition above about 19%;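 also: 0% = DMSO and 100% = reference compound high control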
# PLK1 inh: blocks human PLK1 kinase activity; recombinant PLK1 kinase, TR-FRET peptide phosphorylation; inhibition, % at 10 µM; 97,000 compounds, 0.53% hits; AID 619;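 active = inhibition of 50% or more in the single-concentration screen; inactive = inhibition below 50%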;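 also: 0% = DMSO max control and 100% = H-89 dihydrochloride min control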
# PLK1 PBD inh: blocks phosphopeptide binding to human Plk1 polo box domain; P53350; AID 693; Plk1 PBD phosphopeptide binding, fluorescence polarization; 97,000 compounds, 0.13% hits; inhibition, %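 (tested at about 20 µM)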; in the data active = inhibition above about 34%, passing the limit was not always enough
# Cav32 inh: inhibitors of human Cav3.2 T-type calcium channel | O95180 | Cav3.2-expressing cells, Fluo-4 calcium fluorescence FDSS; stronger effect = lower value | B-score at 10 µM | 100,000 compounds, 4% hits | AID 449739;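 active = single-dose well whose peak fluorescence ratio is a statistical outlier from its plate by either plate-standardised score or position-corrected B-score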
# * hit, by the source's call; x = no result given; [ ] = another dose, or the depositor's remark. Sampled rows, rich in hits. Any-hit rate of the full collection: about 5.8%.
SMILES,PTK2B oligo ant,Rev-RRE block,FAK blocker,PLK1 inh,PLK1 PBD inh,Cav32 inh
Cc1ccc(C2C(C#N)=C(N)SC(N)=C2C#N)cc1,0.9,58.5*,-3.5,-12.4,-27.1,x
CCOC(=O)CN1C(=O)C(O)(CC(=O)c2cccc(OC)c2)c2ccccc21 (stereo unspecified),1.5,-2.4,-5.3,-2.4,-0.4,0.0373
COc1ccc(NS(=O)(=O)c2cc(NC(=O)c3cccc(OCc4c(C)noc4C)c3)ccc2OC)cc1,-0.47,x,x,x,x,x
Cc1cccc(NC(=O)CNc2cc(C)ccc2C)c1,0.86,0.0,4.2,-8.2,-9.2,-5.76*
CCN(CC)S(=O)(=O)c1cccc(-c2nnc(SCC(=O)c3cc(C)n(C4CC4)c3C)o2)c1,1.59,x,x,x,x,0.869
COc1ccc(-c2nc3nc(C)cc(=O)n3[nH]2)cc1,-0.29,6.0,-1.0,-10.5,-9.1,x
COc1ccc(C2=CC(c3ccc(C)cc3)n3nnnc3N2)cc1 (stereo unspecified),-0.5,46.8*,0.6,-8.2,-14.1,-0.428
O=[N+]([O-])c1cc(S(=O)(=O)Nc2ccccc2)ccc1-n1nnc2ccccc21,-0.67,3.4,18.6,-6.3,3.3,-6.28*
O=C(CCc1ccccc1)Nc1nnc(-c2cccs2)o1,x,1.4,1.9,61.5*,-20.8,x
COCCNC(=O)c1c(N)n(CCC2=CCCCC2)c2nc3ccccc3nc12,0.3,55.8*,3.3,-8.1,-32.0,-2.06
COc1ccc2c(c1)c(C(=O)CN1CCC(C(N)=O)CC1)c(C)n2C,0.28,-2.6,-8.0,-6.1,-21.2,0.482
Cc1ccnc(NC(=O)c2cccc(NS(=O)(=O)c3ccccc3C)c2)c1,0.92,6.2,0.8,-4.5,5.6,-2.4
CC(=O)Nc1sc2c(c1C(c1ccc(Cl)cc1)N1CCOCC1)CCCC2 (stereo unspecified),-1.99,-7.2,1.9,-4.2,-3.3,x
Cc1ccc(NC(=O)CSc2nnc(Cn3cnc4ccccc43)o2)c(C)c1,0.8,3.8,-2.3,-6.5,18.0,-0.0549
CN(C)c1ccc2c(c1)OC(N)=C(C#N)C2c1cccc(F)c1 (stereo unspecified),-3.15*,x,x,x,x,x
Cc1ccc(NC(=O)C(C)N2C(=O)c3ccccc3C2=O)cc1 (stereo unspecified),1.69,0.9,-3.8,-7.4,12.0,-0.983
CC(=O)c1ccc(NS(=O)(=O)c2cccc(C)c2)cc1,0.2,8.7,0.1,-9.2,-4.8,-0.124
CC(C)OC(=O)NCCOC(=O)Nc1ccc(Cl)c(Cl)c1,1.23,18.9,-1.1,-8.3,1.6,-6.96*
COC(=O)c1cc(NC(=O)c2cccc(C(F)(F)F)c2)c(=O)oc1C/C=N/OCc1cccc(Cl)c1Cl,2.32,38.9*,-2.1,-4.1,2.1,-4.59*
CCOc1nc(SCCOc2ccc(C)cc2)nc(N(C)C)n1,-0.94,13.8,1.8,-7.4,-9.3,-6.45*
CCOC(=O)c1cnc(N2CCOCC2)[nH]c1=O,1.83,3.6,-6.5,15.2,4.5,1.25
N#C/C(=C\c1ccc(N2CCOCC2)o1)c1ccccc1,-0.5,78.3*,4.9,-15.6,-33.1,-2.63
O=C(CCn1c(=O)sc2ccccc21)NCCN1CCOCC1,x,1.1,-11.3,0.0,-18.0,0.0893
CC1=CC(C)(C)N2C(=O)C3(C(C#N)=C(N)Oc4cc(O)ccc43)c3c(C)c(C)cc1c32 (stereo unspecified),-1.82,14.8,-3.2,-32.6,-7.9,-4.05*
COc1ccc2c(C)cc(SCC(=O)N3CCOCC3)nc2c1,1.01,60.3*,0.4,-5.8,-81.3,0.00313
SMILES,PTK2B oligo ant,Rev-RRE block,FAK blocker,PLK1 inh,PLK1 PBD inh,Cav32 inh
O=c1c(/C=N/Nc2ccccc2)c(Sc2nnnn2-c2ccccc2)nc2ccccn12,-1.15,73.0*[fluorescence artefact?],2.0,-26.5,-124.3,x
O=C(N/N=C/c1ccc(O)c(O)c1O)/C(=C/c1ccc([N+](=O)[O-])cc1)NC(=O)c1ccccc1,-1.03,1.9,5.9,31.6,12.1,-0.931
Cc1cc(C)cc(NS(=O)(=O)c2cnc(Cl)c(Cl)c2)c1,0.21,10.7,-1.6,-4.8,32.5,-5.58*
Cc1c(C(=O)NCC2COc3ccccc3O2)oc2ccc(S(=O)(=O)N3CCOCC3)cc12 (stereo unspecified),-1.99,6.5,5.3,-5.1,-1.4,x
COc1cccc(-c2csc3nc[nH]c(=O)c23)c1,-0.17,7.8,2.4,60.9*,-8.4,0.918
Cc1ccc(S(=O)(=O)CCSc2cccc(C(=O)Nc3ccccc3C(=O)O)c2)cc1,-2.38,x,x,x,x,x
O=C(NCCc1ccccc1)C(=O)c1c(-c2ccccc2)[nH]c2ccccc12,x,x,x,x,x,-1.13
